ChEMBL document CHEMBL4689842, “EUbOPEN Chemogenomics Library wave 1” (2021)

System: U2OS
Experiment: Multiplex assay against U2OS
Format: toxicity, cell-based
Details: human
Summary of the method: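 With compound added, live cells were imaged on a CQ1 microscope at 37°C and 5% CO2; staining with Hoechst33342, BioTracker Green Microtubule Cytoskeleton Dye, MitoTracker Red and Annexin V Alexa Fluor 680 had been done at seeding. The CellPathfinder machine-learning gating scheme split cells into Hoechst high-intensity objects or normal cells, normal cells into healthy, pyknosed or fragmented nuclei, and pyknosed cells into mitotic or apoptotic. The tubulin, mitochondrial-mass and membrane-permeability phenotypes are per cents of healthy-nucleus cells.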

[1] = 12 h, 1 µM, compound concentration 1 uM, replicate 1
[2] = 12 h, 1 µM, compound concentration 1 uM, replicate 2
[3] = 12 h, 10 µM, compound concentration 10 uM, replicate 1
[4] = 12 h, 10 µM, compound concentration 10 uM, replicate 2
[5] = 24 h, 1 µM, compound concentration 1 uM, replicate 1
[6] = 24 h, 1 µM, compound concentration 1 uM, replicate 2
[7] = 24 h, 10 µM, compound concentration 10 uM, replicate 1
[8] = 24 h, 10 µM, compound concentration 10 uM, replicate 2
[9] = 48 h, 1 µM, compound concentration 1 uM, replicate 1
[10] = 48 h, 1 µM, compound concentration 1 uM, replicate 2
[11] = 48 h, 10 µM, compound concentration 10 uM, replicate 1
[12] = 48 h, 10 µM, compound concentration 10 uM, replicate 2

## C=C1/C(=C\C=C2/CCC[C@]3(C)[C@@H]([C@H](C)/C=C/[C@H](C)C(C)C)CC[C@@H]23)C[C@@H](O)C[C@@H]1O [DOXERCALCIFEROL]
[1]
  Population Apoptotic (%): 38%
  Population Fragmented Nuclei (%): 9%
  Population Healthy Nuclei (%): 82%
  Population Hoechst High Intensity Objects (%): 6%
  Population Membrane Permeable-Phenotype (%): 5%
  Population Mitochondria Different-Phenotype (%): 11%
  Population Mitotic Cells (%): 61%
  Population Normal (%): 93%
  Population Pyknosed Nuclei (%): 8%
  Population Tubulin-Different-Phenotype (%): 17%
  Total Cell Count: 2
[2]
  Population Apoptotic (%): 40%
  Population Fragmented Nuclei (%): 1%
  Population Healthy Nuclei (%): 90%
  Population Hoechst High Intensity Objects (%): 1%
  Population Mitochondria Different-Phenotype (%): 14%
  Population Mitotic Cells (%): 60%
  Population Normal (%): 98%
  Population Tubulin-Different-Phenotype (%): 9%
  Total Cell Count: 111
[3]
  Population Apoptotic (%): 36%
  Population Fragmented Nuclei (%): 20%
  Population Healthy Nuclei (%): 60%
  Population Hoechst High Intensity Objects (%): 9%
  Population Membrane Permeable-Phenotype (%): 8%
  Population Mitochondria Different-Phenotype (%): 17%
  Population Mitotic Cells (%): 63%
  Population Normal (%): 90%
  Population Pyknosed Nuclei (%): 19%
  Population Tubulin-Different-Phenotype (%): 8%
  Total Cell Count: 160
[4]
  Population Apoptotic (%): 0%
  Population Fragmented Nuclei (%): 27%
  Population Healthy Nuclei (%): 67%
  Population Hoechst High Intensity Objects (%): 6%
  Population Membrane Permeable-Phenotype (%): 2%
  Population Mitochondria Different-Phenotype (%): 21%
  Population Mitotic Cells (%): 100%
  Population Normal (%): 93%
  Population Pyknosed Nuclei (%): 5%
  Population Tubulin-Different-Phenotype (%): 13%
  Total Cell Count: 61
[5]
  Population Apoptotic (%): 7%
  Population Fragmented Nuclei (%): 8%
  Population Healthy Nuclei (%): 84%
  Population Hoechst High Intensity Objects (%): 2%
  Population Membrane Permeable-Phenotype (%): 3%
  Population Mitochondria Different-Phenotype (%): 8%
  Population Mitotic Cells (%): 92%
  Population Normal (%): 97%
  Population Pyknosed Nuclei (%): 6%
  Population Tubulin-Different-Phenotype (%): 9%
  Total Cell Count: 1
[6]
  Population Apoptotic (%): 42%
  Population Fragmented Nuclei (%): 5%
  Population Healthy Nuclei (%): 86%
  Population Hoechst High Intensity Objects (%): 4%
  Population Membrane Permeable-Phenotype (%): 4%
  Population Mitochondria Different-Phenotype (%): 7%
  Population Mitotic Cells (%): 57%
  Population Normal (%): 95%
  Population Pyknosed Nuclei (%): 8%
  Population Tubulin-Different-Phenotype (%): 14%
  Total Cell Count: 157
[7]
  Population Apoptotic (%): 56%
  Population Fragmented Nuclei (%): 43%
  Population Healthy Nuclei (%): 18%
  Population Hoechst High Intensity Objects (%): 23%
  Population Membrane Permeable-Phenotype (%): 11%
  Population Mitochondria Different-Phenotype (%): 26%
  Population Mitotic Cells (%): 43%
  Population Normal (%): 76%
  Population Pyknosed Nuclei (%): 37%
  Population Tubulin-Different-Phenotype (%): 7%
  Total Cell Count: 197
[8]
  Population Apoptotic (%): 33%
  Population Fragmented Nuclei (%): 25%
  Population Healthy Nuclei (%): 70%
  Population Hoechst High Intensity Objects (%): 3%
  Population Membrane Permeable-Phenotype (%): 1%
  Population Mitochondria Different-Phenotype (%): 16%
  Population Mitotic Cells (%): 66%
  Population Normal (%): 96%
  Population Pyknosed Nuclei (%): 4%
  Population Tubulin-Different-Phenotype (%): 13%
  Total Cell Count: 83
[9]
  Population Apoptotic (%): 21%
  Population Fragmented Nuclei (%): 4%
  Population Healthy Nuclei (%): 89%
  Population Hoechst High Intensity Objects (%): 2%
  Population Membrane Permeable-Phenotype (%): 2%
  Population Mitochondria Different-Phenotype (%): 13%
  Population Mitotic Cells (%): 78%
  Population Normal (%): 97%
  Population Pyknosed Nuclei (%): 6%
  Population Tubulin-Different-Phenotype (%): 10%
  Total Cell Count: 5
[10]
  Population Apoptotic (%): 42%
  Population Healthy Nuclei (%): 90%
  Population Hoechst High Intensity Objects (%): 1%
  Population Membrane Permeable-Phenotype (%): 0%
  Population Mitotic Cells (%): 57%
  Population Normal (%): 98%
  Population Pyknosed Nuclei (%): 5%
  Population Tubulin-Different-Phenotype (%): 11%
  Total Cell Count: 235
[11]
  Population Apoptotic (%): 47%
  Population Fragmented Nuclei (%): 53%
  Population Healthy Nuclei (%): 16%
  Population Hoechst High Intensity Objects (%): 18%
  Population Membrane Permeable-Phenotype (%): 25%
  Population Mitochondria Different-Phenotype (%): 29%
  Population Mitotic Cells (%): 52%
  Population Normal (%): 81%
  Population Pyknosed Nuclei (%): 30%
  Population Tubulin-Different-Phenotype (%): 25%
  Total Cell Count: 316
[12]
  Population Apoptotic (%): 22%
  Population Fragmented Nuclei (%): 12%
  Population Healthy Nuclei (%): 79%
  Population Hoechst High Intensity Objects (%): 3%
  Population Membrane Permeable-Phenotype (%): 2%
  Population Mitochondria Different-Phenotype (%): 22%
  Population Mitotic Cells (%): 77%
  Population Normal (%): 96%
  Population Pyknosed Nuclei (%): 8%
  Population Tubulin-Different-Phenotype (%): 28%
  Total Cell Count: 127
